The values below come from ChEMBL document CHEMBL3745659, “Synthesis and Characterization of 4,11-Diaminoanthra[2,3-b]furan-5,10-diones: Tumor Cell Apoptosis through tNOX-Modulated NAD(+)/NADH Ratio and SIRT1” (J Med Chem, 2015).

Experiment [1] relates to Calf thymus DNA. Briefly: Binding affinity to calf thymus double stranded DNA by spectrophotometric titration method. The class given is nucleic-acid assay. Particulars: Bos taurus. An outline of the steps:
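Absorption spectra of compound recorded while double-stranded DNA concentration was increased (spectrophotometric titration); extinction at absorption maxima 540 and 585 nm and band shift followed.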

Experiment [2] deals with T1, Ecto-NOX disulfide-thiol exchanger 2 (Homo sapiens) (UniProt Q16206).
T1 sequence (whole entry): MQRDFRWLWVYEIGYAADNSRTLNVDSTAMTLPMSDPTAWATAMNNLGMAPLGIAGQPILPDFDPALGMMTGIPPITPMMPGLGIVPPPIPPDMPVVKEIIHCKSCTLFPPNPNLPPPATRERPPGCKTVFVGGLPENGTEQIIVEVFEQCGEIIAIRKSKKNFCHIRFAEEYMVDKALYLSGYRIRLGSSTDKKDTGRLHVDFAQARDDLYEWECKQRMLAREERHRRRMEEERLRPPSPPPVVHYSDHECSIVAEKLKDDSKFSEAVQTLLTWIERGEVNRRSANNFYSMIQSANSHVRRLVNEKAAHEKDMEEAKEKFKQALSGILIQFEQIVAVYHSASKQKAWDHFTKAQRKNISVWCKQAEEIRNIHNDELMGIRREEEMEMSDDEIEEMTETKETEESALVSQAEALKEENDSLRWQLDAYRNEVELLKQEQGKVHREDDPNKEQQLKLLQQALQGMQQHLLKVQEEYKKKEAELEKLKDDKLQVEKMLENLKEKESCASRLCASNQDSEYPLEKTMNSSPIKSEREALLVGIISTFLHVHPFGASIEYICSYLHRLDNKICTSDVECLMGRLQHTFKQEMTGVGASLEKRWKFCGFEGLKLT
As to the kind of experiment: Inhibition of tNOX in human AGS cells assessed as decrease in intracellular NAD+/NADH ratio in human AGS cells at 5 uM incubated for 5 mins.

The test system of experiment [3] is K562. Briefly: Resistance index, ratio of IC50 for human K562/4 cells to IC50 for human K562 cells. The class given is functional.
For experiment [4], the system named is AGS. Briefly: Induction of apoptosis in human AGS cells assessed as change in mitochondrial transmembrane potential incubated for 1.5 hrs by DiOC6(3) dye-based flow cytometric analysis. Format: functional, cell-based. On the technique in general: In flow cytometry, cells or beads pass a laser one at a time.
Experiment [5] relates to AGS. Briefly: Upregulation of phosphorylated p53 level in human AGS cells at 1 and 5 uM after 24 hrs by Western blot analysis. The class given is functional, cell-based.
The subject of experiment [6] is AGS. Briefly: Induction of apoptosis in human AGS cells assessed as necrotic cells at 0.05 uM after 24 hrs by annexin V-FITC staining-based flow cytometric analysis (Rvb=0.9%). Format: functional. An outline of the steps: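 AGS cells exposed to compound for 24 h; Annexin V-FITC staining and flow cytometry used to give percentage of apoptotic cells; mean ± S.E. from at least three independent experiments.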

Experiment [7] is described as follows: Antiproliferative activity against human K562/4 cells after 72 hrs by MTT assay. Particulars: K562/4, 72 h. The class given is functional, cell-based. In general terms: Tetrazolium dyes change colour on reduction, which living cells bring about.
The target of experiment [8] is T2, NAD-dependent protein deacetylase sirtuin-1 (Homo sapiens, UniProt Q96EB6).
T2 sequence (Q96EB6 whole entry): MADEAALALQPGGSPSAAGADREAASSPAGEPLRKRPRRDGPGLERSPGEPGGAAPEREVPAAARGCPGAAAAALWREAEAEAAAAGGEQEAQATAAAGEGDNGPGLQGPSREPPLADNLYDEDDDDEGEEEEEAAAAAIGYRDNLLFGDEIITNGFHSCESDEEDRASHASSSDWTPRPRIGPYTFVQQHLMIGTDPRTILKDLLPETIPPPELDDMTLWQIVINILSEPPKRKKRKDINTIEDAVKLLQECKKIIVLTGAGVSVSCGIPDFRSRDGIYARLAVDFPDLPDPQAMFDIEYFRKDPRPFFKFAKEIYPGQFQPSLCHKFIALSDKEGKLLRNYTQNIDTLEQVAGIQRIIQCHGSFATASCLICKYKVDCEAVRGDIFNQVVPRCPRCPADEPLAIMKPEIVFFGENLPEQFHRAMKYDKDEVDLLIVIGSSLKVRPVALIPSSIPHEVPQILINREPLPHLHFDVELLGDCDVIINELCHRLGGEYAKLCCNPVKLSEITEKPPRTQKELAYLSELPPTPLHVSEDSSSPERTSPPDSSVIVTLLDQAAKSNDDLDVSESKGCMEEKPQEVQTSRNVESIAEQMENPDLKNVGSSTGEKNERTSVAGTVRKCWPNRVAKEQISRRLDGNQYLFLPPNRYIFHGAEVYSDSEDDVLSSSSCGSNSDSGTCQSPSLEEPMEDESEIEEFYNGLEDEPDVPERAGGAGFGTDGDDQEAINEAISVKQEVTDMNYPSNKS
As to the kind of experiment: Inhibition of human recombinant SIRT1 deacetylase activity using Arg-His-Lys-Lys(epsilon-acetyl)-AMC as substrate incubated for 45 mins by fluorescence analysis.

Experiment [9] in a line: Antiproliferative activity against human HCT116 cells after 72 hrs by MTT assay. The class given is functional, cell-based. Particulars: HCT-116, 72 h.
Experiment [10] deals with K562. Briefly: Antiproliferative activity against human K562 cells after 72 hrs by MTT assay. The class given is functional, cell-based. Particulars: K562, 72 h.
The target of experiment [11] is T3, DNA topoisomerase 1 (Homo sapiens) (UniProt P11387).
T3 sequence (whole entry): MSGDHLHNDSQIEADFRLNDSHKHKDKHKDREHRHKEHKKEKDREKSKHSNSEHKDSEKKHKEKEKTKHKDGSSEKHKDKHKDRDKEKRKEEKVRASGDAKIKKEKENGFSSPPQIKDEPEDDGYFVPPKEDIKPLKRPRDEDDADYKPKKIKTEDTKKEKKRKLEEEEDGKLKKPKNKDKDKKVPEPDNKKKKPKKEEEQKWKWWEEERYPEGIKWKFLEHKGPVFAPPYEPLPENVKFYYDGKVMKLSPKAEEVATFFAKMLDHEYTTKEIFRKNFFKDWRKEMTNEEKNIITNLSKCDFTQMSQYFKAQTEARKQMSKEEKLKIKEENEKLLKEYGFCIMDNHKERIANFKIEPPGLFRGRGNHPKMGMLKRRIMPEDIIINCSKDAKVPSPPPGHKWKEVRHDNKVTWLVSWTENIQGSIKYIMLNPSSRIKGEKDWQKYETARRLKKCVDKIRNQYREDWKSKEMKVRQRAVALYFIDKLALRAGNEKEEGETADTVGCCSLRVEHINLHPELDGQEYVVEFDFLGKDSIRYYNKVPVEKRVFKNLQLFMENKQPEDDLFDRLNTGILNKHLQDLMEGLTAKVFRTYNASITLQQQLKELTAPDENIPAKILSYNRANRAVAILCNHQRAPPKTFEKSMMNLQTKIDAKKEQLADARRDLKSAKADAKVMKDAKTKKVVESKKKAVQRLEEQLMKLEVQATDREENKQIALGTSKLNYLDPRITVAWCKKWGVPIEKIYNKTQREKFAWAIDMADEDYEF
As to the kind of experiment: Inhibition of Top1 (unknown origin)-mediated relaxation of pBR322 DNA at 2.5 uM incubated for 30 mins by ethidium bromide staining-based gel electrophoresis assay. An outline of the steps: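 Supercoiled pBR322 plasmid treated with Top1 without drug or with compound at 0.5, 2.5 or 10 µM; camptothecin as reference; relaxation assessed by gel electrophoresis.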

For experiment [12], the system named is AGS. As to the kind of experiment: Increase in intracellular NAD+/NADH ratio in human AGS cells at 5 uM incubated for 5 mins. The class given is functional, cell-based.

Structures are written as SMILES. Active and inactive are the calls of the source. The rule behind the calls is not given here.

`CNCCNc1c2c(c(NCCNC)c3occc13)C(=O)c1ccccc1C2=O` yielded a Ka in [1] of 2.5 ×10⁶ /M. Besides, the inhibition result in experiment [2] and in experiment [11] was “Active” in each case. Further, in experiment [3], the “Ratio IC50” value was determined as 0.71. The result in experiment [4] and in experiment [5] was Active. For the same molecule, the Activity in experiment [6] was found to be 7.5%. For the same molecule, the IC50 (as a rule, the point on the concentration scale where inhibition reaches its midpoint) in [7] came out at 150 nM; in [8], 3930 nM; in [9], 100 nM; in experiment [10] it was 210 nM. Besides, the result in [12] was inactive.
